Measured values: ChEMBL document CHEMBL1155843, “Selective alkylation of beta(II)-tubulin and thioredoxin-1 by structurally related subsets of aryl chloroethylureas leading to either anti-microtubules or redox modulating agents” (2008)
The source made the active and inactive calls. The rule behind the calls is not given here.

Columns and labels:
M21 [1] = experiment: Induction of beta2-tubulin alkylation in human M21 cells at 50 nM by Western blot analysis; type: cell-based
How it was run: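 Same M21 Western blot workflow (pooled cells, Laemmli lysis, 20 µg on 10% SDS-PAGE, anti-βII-tubulin 1:500, ECL), except that vinblastine, colchicine and paclitaxel were applied at 50 nM for 16, 24 and 48 h at 37 °C. The alkylated form appeared as a lower-apparent-MW band.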

M21 [2] = experiment: Inhibition of nuclear translocation of thioredoxin-1 from cytosol in human M21 cells at 50 nM after 16 hrs by immunocytofluorescence; type: functional, cell-based
How it was run: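 Reference agents colchicine or vinblastine were applied at 50 nM to M21 cells on fibronectin-coated coverslips. Cells were fixed in formaldehyde, permeabilized with saponin, and stained with anti-Trx-1 (1:200, 2 h, 37 °C) and Alexa-488 secondary. Nuclear versus cytosolic Trx-1 was assessed by confocal microscopy.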

M21 [3] = experiment: Induction of beta2-tubulin alkylation in human M21 cells at 2 times GI50 by Western blot analysis; type: cell-based
How it was run: (§1)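 Floating and adherent cells were pooled and lysed in boiled Laemmli buffer; protein was measured by Lowry. 20 µg per lane ran on 10% SDS-PAGE and was blotted with anti-βII-tubulin (1:500), HRP anti-mouse (1:2500) and ECL. Alkylation was scored as a faster-migrating βII-tubulin band.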

MCF7 [4] = experiment: Cell cycle arrest in human MCF7 cells assessed as accumulation at S phase at 2 times GI50 after 24 hrs by flow cytometry; type: functional
How it was run: (§2)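 Cells were trypsinized, PBS-washed, fixed in ice-cold ethanol, and stained with propidium iodide plus RNase for 30 min at room temperature. G0/G1, S and G2/M fractions were measured by flow cytometry.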

MCF7 [5] = experiment: Cell cycle arrest in human MCF7 cells assessed as accumulation at G2/M phase at 2 times GI50 after 24 hrs by flow cytometry; type: functional; how it was run: as §2
MCF7 [6] = experiment: Cell cycle arrest in human MCF7 cells assessed as accumulation at G0/G1 phase at 2 times GI50 after 24 hrs by flow cytometry; type: functional; how it was run: as §2
M21 [7] = experiment: Induction of beta2-tubulin alkylation in human M21 cells at 2 times GI50 after 48 hrs by Western blot analysis; type: cell-based; how it was run: as §1
M21 [8] = experiment: Inhibition of nuclear translocation of thioredoxin-1 from cytosol in human M21 cells at 2 times GI50 after 16 hrs by immunocytofluorescence; type: functional, cell-based
How it was run: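 Cells were fixed in 3.7% formaldehyde (20 min), permeabilized with 0.1% saponin and blocked with 3% BSA. Staining used anti-Trx-1 monoclonal (1:200, 2 h, 37 °C) and Alexa-488 anti-mouse IgG (1:1000, 1 h). Trx-1 cytosol/nucleus localization was read by confocal immunofluorescence.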

M21 [9] = experiment: Stimulation of nuclear translocation of thioredoxin-1 from cytosol in human M21 cells at 25 µM after 16 hrs by immunocytofluorescence
MCF7 [10] = experiment: Antiproliferative activity against human MCF7 cells after 48 hrs by sulforhodamine B method; type: functional; details: for GI50: MCF7, 48 h
How it was run: (§3)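 Seeding per well: 5 × 10³ HT-29 cells, or 3.5 × 10³ M21 or MCF-7 cells. Drugs were dissolved fresh in DMSO and serially diluted in medium (final range 100 to 0.3), with DMSO held at 0.12%. Cells were exposed for 48 h, fixed with cold TCA (10% final, 1 h, 4 °C) and stained with 0.1% SRB for 15 min. Dye was solubilized in 10 mM Tris and read at A585. Day-0 OD was subtracted, inhibition was calculated against DMSO cells, and n ≥ 3.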

HT-29 = experiment: Antiproliferative activity against human HT29 cells after 48 hrs by sulforhodamine B method; type: functional; details: for GI50: HT-29, 48 h; how it was run: as §3
M21 [11] = experiment: Induction of beta2-tubulin alkylation in human M21 cells at 2 times GI50 after 24 hrs by Western blot analysis; type: cell-based; how it was run: as §1
M21 [12] = experiment: Antiproliferative activity against human M21 cells after 48 hrs by sulforhodamine B method; type: functional; details: for GI50: M21, 48 h; how it was run: as §3

SMILES | Activity (M21 [1]) | Activity (M21 [2]) | Activity (M21 [3]) | Activity (MCF7 [4]) | Activity (MCF7 [5]) | Activity (MCF7 [6]) | Activity (M21 [7]) | Activity (M21 [8]) | Activity (M21 [9]) | GI50 (MCF7 [10]) | GI50 (HT-29) | Activity (M21 [11]) | GI50 (M21 [12]) | Activity (MCF7 [10]) | Activity (HT-29) | Activity (M21 [12])
CC(=O)O[C@H]1C(=O)[C@@]2(C)[C@H]([C@H](OC(=O)c3ccccc3)[C@]3(O)C[C@H](OC(=O)[C@H](O)[C@@H](NC(=O)c4ccccc4)c4ccccc4)C(C)=C1C3(C)C)[C@]1(OC(C)=O)CO[C@@H]1C[C@@H]2O [PACLITAXEL] | inactive | inactive | inactive | 11% | 80% | 9% | – | – | – | – | – | – | – | – | – | –
O=C(NCCCl)Nc1ccc(I)cc1 | – | – | – | – | – | – | Active | – | – | – | – | – | – | – | – | –
O=C(NCCCl)Nc1ccc2ccccc2c1 | – | – | – | 38% | 45% | 17% | Active | inactive | – | – | – | – | – | – | – | –
O=C(NCCCl)Nc1ccc2c(c1)Cc1ccccc1-2 | – | – | – | 57% | 32% | 11% | Active | inactive | – | – | – | – | – | – | – | –
CCC(C)SSc1ncc[nH]1 (stereo not given) [PX-12] | – | – | inactive | 13% | 58% | 29% | – | – | Active | – | – | – | – | – | – | –
CC1(C)CCC(C)(C)c2cc(NC(=O)NCCCl)ccc21 | – | – | – | 20% | 74% | 6% | Active | inactive | – | 4.2 µM | 1.3 µM | Active | 2.6 µM | – | – | –
CCCC1(c2ccc(NC(=O)NCCCl)cc2)CCCCC1 | – | – | inactive | 14% | 13% | 73% | – | Active | – | 23 µM | 18 µM | – | 36 µM | – | – | –
CC1CCC(Oc2ccc(NC(=O)NCCCl)cc2)CC1 (stereo not given) | – | – | inactive | 13% | 25% | 63% | – | Active | – | 21 µM | 16 µM | – | 23 µM | – | – | –
CC[C@]1(O)C[C@@H]2CN(CCc3c([nH]c4ccccc34)[C@@](C(=O)OC)(c3cc4c(cc3OC)N(C)[C@H]3[C@@](O)(C(=O)OC)[C@H](OC(C)=O)[C@]5(CC)C=CCN6CC[C@]43[C@@H]65)C2)C1 | inactive | inactive | inactive | – | – | – | – | – | – | – | – | – | – | – | – | –
CC(C)(C)c1ccc(NC(=O)NCCCl)cc1 | – | – | – | – | – | – | Active | inactive | – | – | – | – | – | – | – | –
O=C(NCCCl)Nc1ccc2c(c1)CCCC2 | – | – | – | 49% | 41% | 10% | Active | Active | – | 7.3 µM | 2 µM | – | 3.7 µM | – | – | –
COc1cc2c(c(OC)c1OC)-c1ccc(OC)c(=O)cc1[C@@H](NC(C)=O)CC2 | inactive | inactive | inactive | – | – | – | – | – | – | – | – | – | – | – | – | –
O=C(NCCCl)Nc1cccc(OC2CCCCCCC2)c1 | – | – | inactive | 29% | 10% | 61% | – | Active | – | 23 µM | 20 µM | – | 30 µM | – | – | –
O=C(NCCCl)Nc1ccc(OC2CCCCCCC2)cc1 | – | – | inactive | 14% | 16% | 70% | – | Active | – | 18 µM | 14 µM | – | 26 µM | – | – | –
O=C(NCCCl)Nc1ccc2c(c1)CCC2 | – | – | – | 29% | 40% | 31% | Active | – | – | – | – | – | – | – | – | –
O=C(NCCCl)Nc1ccccc1 | – | – | inactive | 22% | 19% | 59% | – | inactive | – | – | – | – | – | inactive | inactive | inactive
O=C(NCCCl)Nc1cccc(C2CCCCC2)c1 | – | – | inactive | 32% | 16% | 52% | – | Active | – | 20 µM | 11.7 µM | – | 18 µM | – | – | –
CCCCCCc1ccc(NC(=O)NCCCl)cc1 | – | – | – | 41% | 43% | 16% | Active | inactive | – | 6.5 µM | 2.9 µM | – | 3.8 µM | – | – | –
O=C(NCCCl)Nc1cccc(Oc2ccccc2)c1 | – | – | – | 26% | 30% | 44% | Active | inactive | – | – | – | – | – | – | – | –
CCNC(=O)Nc1ccc(C2CCCCC2)cc1 | – | – | inactive | 23% | 22% | 55% | – | inactive | – | – | – | – | – | inactive | inactive | inactive
